Data on 19 compounds can be found in ChEMBL document CHEMBL4219082, “2-Arylthio-5-iodo pyrimidine derivatives as non-nucleoside HBV polymerase inhibitors” (Bioorg Med Chem, 2018).

Active and inactive are the calls of the source. The rule behind the calls is not given here.

Series [1] can be described thus: Cytotoxicity against human HepG2.2.15 cells […] by MTT assay. In kind it is cell-based, HepG2 2.2.15. The procedure, abridged:
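HepG2.2.15 cells were seeded at 2×10^5 cells/mL and dosed with graded compound concentrations after 24 h. Medium with compound was refreshed at 72 h, then cells were kept a further 72 h. MTT was added for 4 h, formazan was dissolved in DMSO and absorbance read at 490 nm. The value is CC50, the concentration giving 50% cytotoxicity.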

Series [2] is described as follows: Selectivity index, ratio of CC50 for human HepG2.2.15 cells to EC50 for HBV infected in human HepG2.2.15 cells. In kind it is toxicity, cell-based. The settings on record: read-out: Ratio CC50/EC50. In short, it runs like this: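 Selectivity index is calculated as CC50/EC50. CC50 comes from an MTT assay and EC50 from qRT-PCR of intracellular HBV DNA. Both use HepG2.2.15 cells dosed for two 72 h periods with a medium renewal between them.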

A short description of series [3]: (§1) Inhibition of DHBV DNA polymerase derived from infected duckling liver assessed as decrease in biotin-11-dUTP incorporation using poly (A)/oligo(dT)15 as template/primer after 1 hr by ELISA. More on the design: species or system Duck hepatitis B virus. The procedure, abridged: (§2)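 Enzyme is DHBV polymerase from liver homogenate of infected ducklings. It was pelleted, and the 35% and 40% fractions of a sucrose density gradient were pooled and used at a "1/100" dilution of one liver's yield. Oligo(dT)15 primer is covalently immobilized on the plate. The mix contains 17.5 µg/ml poly(A), 8 µM dTTP, 2 µM biotin-11-dUTP, 5 mM DTT, 17 mM MgCl2, 65 µg/ml BSA, 50 mM Tris-HCl pH 8.3 and 75 mM KCl. Incubation is 1 h at 37 °C. After BSA blocking, streptavidin-alkaline phosphatase is added and PNPP signal is read after NaOH stop. Line 6 is tested at 100 µM and line 7 at 200 µM.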

Series [4] concerns Hepatitis B virus. In words: Antiviral activity against HBV infected in human HepG2.2.15 cells assessed as inhibition of viral DNA levels at 20 uM […] by qRT-PCR analysis relative to control. In kind it is functional. The procedure, abridged: (§3)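 HepG2.2.15 cells were seeded at 2×10^5 cells/mL and exposed to compound 24 h later. Compound-containing medium was renewed at 72 h and cells were kept another 72 h. After a PBS wash, intracellular HBV DNA was extracted from lysates and quantified by qRT-PCR. Line 1 gives the 50% inhibitory concentration; lines 2 and 3 test single concentrations of 10 µM and 20 µM.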

For series [5], the system named is Duck hepatitis B virus. Briefly: Inhibition of DHBV DNA polymerase derived from infected duckling liver assessed as decrease in biotin-11-dUTP incorporation using poly (A)/oligo(dT)15 as template/primer at 100 uM after 1 hr by ELISA relative to control. In short, it runs like this: as §2
Series [6] relates to Hepatitis B virus. Briefly: Antiviral activity against HBV infected in human HepG2.2.15 cells assessed as inhibition of viral DNA levels at 10 uM after […] by qRT-PCR analysis. The class given is functional, organism-based. The procedure, abridged:
as §3

Series [7] concerns Duck hepatitis B virus. In words: Inhibition of DHBV DNA polymerase derived from infected duckling liver assessed as decrease in biotin-11-dUTP incorporation using poly (A)/oligo(dT)15 as template/primer at 200 uM after 1 hr by ELISA. The procedure, abridged:
as §2

Series [8] deals with Duck hepatitis B virus. The description is as §1. In short, it runs like this: as §2

`O=c1[nH]c(SCc2ccc([N+](=O)[O-])cc2)nc(Cc2cc(F)cc(F)c2)c1I` yielded a CC50 in series [1] of more than 100 µM. Moreover, in series [2], the selectivity ratio was more than 16. In series [3], the half-inhibitory concentration (IC50) amounted to 29.5 µM.
Compound `Cc1cc(C)cc(Cc2nc(SCc3ccc([N+](=O)[O-])cc3)[nH]c(=O)c2I)c1` gave a cytotoxic concentration (CC50) in series [1] of 39 µM. Also, in series [2], the selectivity ratio was 5.9. The IC50 in series [3] is 33 µM.
For `O=c1cc(Cc2cc(F)cc(F)c2)nc(SCc2ccc([N+](=O)[O-])cc2)[nH]1`, the inhibition at 20 µM in the series with Hepatitis B virus [4] was determined as 32.9%. In addition, the inhibition with Duck hepatitis B virus [5] amounted to 16.1%.
In series [1], `N#Cc1ccc(CSc2nc(C(=O)N3CCCc4ccccc43)c(I)c(=O)[nH]2)cc1` yielded a half-maximal cytotoxic concentration (CC50) of more than 100 µM. Besides, the selectivity ratio in series [2] is more than 62. In addition, in series [3], the IC50 was more than 200 µM.
In the case of `N#Cc1ccc(CSc2nc(CN3CCCCC3)c(I)c(=O)[nH]2)cc1`, the inhibition result with Hepatitis B virus [6] and in the series on Duck hepatitis B virus [7] was “inactive” throughout.
On to `N#Cc1ccc(CSc2nc(C(=O)NCCCc3ccccc3)c(I)c(=O)[nH]2)cc1`, for which, in series [1], the CC50 was more than 50 µM. Besides, the selectivity ratio in series [2] was more than 30. Moreover, the IC50 in series [3] was more than 200 µM.
Consider `N#Cc1ccc(CSc2nc(Cn3nnc4ccccc43)c(I)c(=O)[nH]2)cc1`, for which the inhibition result in the series on Hepatitis B virus [6] was “inactive”. In addition, in series [3], the IC50 stood at 128 µM.
Take `CN1CCN(C(=O)c2nc(SCc3ccc(C#N)cc3)[nH]c(=O)c2I)CC1`: in series [1], the CC50 was more than 100 µM. In addition, in series [2], the selectivity ratio is more than 38. In the series with Duck hepatitis B virus [7], the inhibition entry is “inactive”.
As for `O=c1[nH]c(SCc2ccc([N+](=O)[O-])cc2)nc(Cn2nnc3ccccc32)c1I`, the inhibition entry with Hepatitis B virus [6] is “inactive”. For the same compound, in series [3], the IC50 stood at 104 µM.
With `N#Cc1ccc(CSc2nc(CN3CCc4ccccc4C3)c(I)c(=O)[nH]2)cc1`, in series [3], the IC50 was found to be 60.5 µM.
Turning to `COC(=O)c1ccc(CSc2nc(Cc3cc(C)cc(C)c3)c(I)c(=O)[nH]2)cc1`, in series [1], the CC50 came to 64.8 µM. Also, in series [2], the selectivity ratio stood at 5. For the same compound, the IC50 in series [3] came out at 38.8 µM.
Take `CC(=O)c1ccc(CSc2nc(Cc3cc(C)cc(C)c3)c(I)c(=O)[nH]2)cc1`: the midpoint of cytotoxicity in series [1], the CC50, lay at 78.3 µM. For the same compound, the selectivity ratio in series [2] stood at 6.4. In series [3], the IC50 was determined as 42.9 µM.
Taken in the same sequence, the figures for `O=c1[nH]c(SCc2ccc([N+](=O)[O-])cc2)nc(Cc2ccccc2)c1I` were 52.7 µM, 7 and 42.8 µM.
Taken in the same sequence, the figures for `Cc1cc(C)cc(Cc2nc(SCCOc3ccc([N+](=O)[O-])cc3)[nH]c(=O)c2I)c1` were 96.6 µM, 14 and 56 µM.
Consider `O=C(O)P(=O)(O)O` [FOSCARNET], for which the 50% inhibitory concentration (IC50) in series [3] was 6.54 µM. The inhibition result with Duck hepatitis B virus [8] is “Dose-dependent effect”.
Turning to `Cc1cc(C)cc(Cc2nc(SCc3ccc(C#N)cc3)[nH]c(=O)c2I)c1`, in series [1], it took 43.2 µM to reach half-maximal cytotoxicity (CC50). The selectivity ratio in series [2] is 6.1. Besides, the IC50 in series [3] was 35.6 µM.
`Cc1cc(C)cc(Cc2nc(SCCc3ccc([N+](=O)[O-])cc3)[nH]c(=O)c2I)c1`: in series [1], half-maximal cytotoxicity (CC50) was put at 66.6 µM. Besides, the selectivity ratio in series [2] was found to be 6.8. Also, in series [3], the IC50 was found to be 71.9 µM.
With `Nc1ccn([C@H]2CS[C@@H](CO)O2)c(=O)n1`, the CC50 in series [1] was more than 100 µM. For the same compound, in series [2], the selectivity ratio was more than 164.
For `COC(=O)c1ccc(CSc2nc(Cc3cc(C)cc(C)c3)cc(=O)[nH]2)cc1`, the inhibition at 20 µM with Hepatitis B virus [4] came to 13.3%. Also, in the series on Duck hepatitis B virus [5], the inhibition turned out to be 3.66%.
